VIM-2 inh: blocks Pseudomonas aeruginosa VIM-2 metallo-beta-lactamase; inhibition, % at 5.6 µM; purified VIM-2, nitrocefin hydrolysis, epi-absorbance fluorescence; 290,000 tested, 0.89% active;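 active means inhibition above the mean of all tested compounds plus 3 SD, cutoff set per screening run, cut at about 7.5% in these data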;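 further: red hydrolysis product quenches plate fluorescence so inhibitors raise well fluorescence; 0% = enzyme with DMSO and 100% = DMSO without enzyme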
HCV NS3 hel inh: HCV NS3 helicase inhibition. NS3 helicase DNA unwinding, Cy5 molecular beacon fluorescence. inhibition, % at 10.9 µM. 290,000 tested, 0.56% active;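 active means inhibition above the mean of all tested compounds plus 3 SD, set per campaign, cut at about 35% in these data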;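 further: 0% = DMSO wells and 100% = thioflavine S control wells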
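System: NS3 helicase fragment of HCV / Schedule: 1 h at 25 °C / Control set: DMSO alone as 0% and 110 µM thioflavine S as 100% / Reagent: Cy5/quencher beacon DNA duplex and ATP to start / Technique: Cy5 fluorescence / Replication: singlicate / Evaluation: % inhibition of end-to-start signal ratio versus controls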
PHOSPHO1 block: blocks human PHOSPHO1 phosphatase activity; recombinant PHOSPHO1, absorbance phosphatase assay; inhibition, % at 13.3 µM; 290,000 tested, 1.1% active; AID 1565; Q8TCT1; in the data active means inhibition above about 60%
Target sequence (Q8TCT1 whole entry, looked up): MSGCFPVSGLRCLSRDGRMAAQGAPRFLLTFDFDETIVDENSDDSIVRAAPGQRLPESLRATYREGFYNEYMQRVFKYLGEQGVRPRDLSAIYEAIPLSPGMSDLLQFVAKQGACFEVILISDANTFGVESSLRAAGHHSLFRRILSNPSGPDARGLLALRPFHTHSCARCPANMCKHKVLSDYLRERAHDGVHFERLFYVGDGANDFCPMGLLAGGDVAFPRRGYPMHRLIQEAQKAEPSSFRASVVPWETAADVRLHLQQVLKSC
IMP-1 inhibitor: blocks Pseudomonas aeruginosa IMP-1 metallo-beta-lactamase | purified IMP-1, nitrocefin hydrolysis, epi-absorbance fluorescence | inhibition, % at 5.6 µM | 290,000 tested, 0.45% active;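 active means inhibition above the mean plus 3 SD of all compounds in the same screening run, cut at about 4.5% in these data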;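 further: 0% = IMP-1 with DMSO and 100% = DMSO wells lacking enzyme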
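Assay system: purified IMP-1; Quantity: IMP-1 0.2 nM before substrate addition; Medium: HEPES buffer pH 7.1 with ZnSO4 and Brij 35; Incubation: 15 min enzyme–compound preincubation, then 25 min nitrocefin reaction, 25 °C; Signal: fluorescence quenching readout, ex 480/em 530 nm; Controls: DMSO with and without IMP-1; Repeats: singlicate testing.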
core dimer inh: HCV core protein dimerization inhibition. TR-FRET GST/Flag-core106 dimerization, 1536-well. 300,000 tested, 0.33% active. AID 1899. inhibition, % at 5 µM;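 active means inhibition above the mean of all tested compounds plus 3 SD, set per screening campaign, cut at about 45% in these data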
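System: GST-tagged and Flag-tagged HCV core protein residues 1-106 / Input: core106 proteins, GST 13.5 nM and Flag 17 nM / Buffer or medium: KF-containing HEPES buffer, pH 7.45, DTT, CHAPS, BSA / Probe or stimulus: Eu-anti-GST and XL665-anti-Flag labelled anti-tag antibodies / Schedule: 4 h, 22.5 °C incubation / Technique: TR-FRET 671 and 617 nm emission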
SUMO HTRF inh: inhibitors of human SUMOylation (UBC9); P63279; HTRF SUMOylation assay, SAE1/SAE2 + UBC9, in vitro; inhibition, % at 35 µM; 290,000 tested, 0.36% active; AID 2006; in the data active means inhibition above about 50%, passing the limit was not always enough
Target sequence (P63279 whole entry, looked up): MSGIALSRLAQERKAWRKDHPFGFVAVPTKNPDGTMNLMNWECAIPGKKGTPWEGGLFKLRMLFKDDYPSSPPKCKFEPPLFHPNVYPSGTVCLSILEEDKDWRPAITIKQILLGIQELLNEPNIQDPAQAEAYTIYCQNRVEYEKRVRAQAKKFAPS
* hit, by the source's call; . = no result shown; ! = repeats disagree. This is a sample that favours compounds with a hit; in the whole collection about 3.1% have one here.

SMILES	VIM-2 inh	HCV NS3 hel inh	PHOSPHO1 block	IMP-1 inhibitor	core dimer inh	SUMO HTRF inh
CCc1ccc(OCC(=O)N2CCN(Cc3ccc4c(c3)OCO4)CC2)cc1	-4	-8	43	-3	5	6
Cc1c(C=C2C(=O)N(C)C(=S)N(C)C2=O)c2ccccc2n1CC(=O)NCC1CCCO1 (configuration not stated)	-4	11	8	19*	.	0
C=Cn1ccnc1P(=S)(c1nccn1C=C)C1CCCCC1	1	11	42	-2	-3	0
Cc1cc(=O)oc2cc(OCC(=O)N3CCN(Cc4ccc5c(c4)OCO5)CC3)ccc12	9.7*	12	17	0	10	-13
Cc1csc(=N)n1Cc1ccccc1	-4	8	-14	-3	-6	-1
O=C(N/N=C/c1c(O)n(CCC2=CCCCC2)c(=O)[nH]c1=O)c1ccccc1	-3	12	4	-3	1	-34
CCOC(=O)c1c(C)n(Cc2ccco2)c2ccc(OC)cc12	0	-8	1	-2	2	-3
Cc1cc(/C=C2\C(=O)NC(=O)N(Cc3ccccc3)C2=O)c(C)n1-c1ccc(Cl)c(C(=O)O)c1	1	17	-12	0	5	59*
Cc1cc(OCC(=O)N2CCC(C(N)=O)CC2)c2c3c(c(=O)oc2c1)CCCC3	8.6*	-5	13	-3	2	17
CCc1ccccc1NC(=O)CNCc1ccccc1	-4	6	15	-2	0	-5
O=P(O)(O)Cc1ccccc1OP(=O)(c1ccccc1)c1ccccc1	9.9*	6	28	-2	3	32
CC1CCN(C(=O)CCl)CC1	-3	0	-2	-4	3	-3
CCCc1nc2ccccc2c(=O)n1-c1ccc(O)cc1	-3	3	63*	0	-2	6
c1cncc(C2Nc3cccc4cccc(c34)N2)c1	0	-9	28	-5	2	63*!
O=C1NC(=O)C(Sc2ccccc2[N+](=O)[O-])C(=O)N1	-5	2	2	-5	-9	28
CC(=O)c1ccc2c(c1)C1C(Cl)C(Sc3ccccc3[N+](=O)[O-])CC1C(c1ccccc1)N2 (configuration not stated)	3	9	4	5.7*	66*	19
O=C1NC(=O)N(Cc2ccco2)C(=O)/C1=C/C=C/c1ccco1	1	33	-35	-1	21	73*
Cc1cc(/C=C2\C(=O)NC(=O)N(Cc3ccco3)C2=O)c(C)n1-c1ccc(O)cc1	-2	17	44	-2	47*	62*
COc1ccc(C(C)=O)cc1CC(C(=O)c1ccc(Br)cc1)N(C)C (configuration not stated)	2	-9	-8	6.0*	7	-13
Cc1nn(CCC#N)c2c1P(=S)(N1CCCC1)OC(c1ccc(F)cc1)=N2 (configuration not stated)	3	-21	103*	-2	1	1
Cc1cc(/C=C2\C(=O)NC(=O)N(Cc3ccco3)C2=O)c(C)n1-c1ccc(C(=O)O)cc1	-1	24	24	-4	6	15
CC1(C)OC(c2ccccc2)=C/C(=C/C=C2C(=O)NC(=O)NC2=O)O1	5	7	-4	4.6*	1	38
CC(C)(C)c1ccc(C(=O)C2CCCN(C3CCC3)C2)cc1 (configuration not stated)	-6	-3	60*	-3	-2	-3
C=C1C[C@]2(O)[C@@]3(C)CCC(=O)C(C)(C)C3=C(O)C(=O)[C@@]2(C)[C@@H]2C(=O)O[C@@](C)(C(=O)OC)C(=O)[C@@]12C	-3	4	40	0	-3	17
COc1ccc(/C=C2/C(=O)NC(=O)N(Cc3ccco3)C2=O)cc1	-3	25	32	-3	40	47
Cc1cccc(NC(=O)N2CCCC2)c1	-2	8	62*	-4	-9	10
CC(=O)c1ccc2c(c1)C1C(Cl)C(Sc3ccccc3[N+](=O)[O-])CC1C(c1ccccc1[N+](=O)[O-])N2 (configuration not stated)	-2	18	-1	1	54*	57
CCOP(=S)(NN(Cc1ccccc1)C(=O)c1ccccc1)OCC	-1	-12	6	-1	4	-1
